# Reference: ChEMBL document CHEMBL1143895, “Core-modified porphyrins. Part 6: Effects of lipophilicity and core structures on physicochemical and biological properties in vitro” (Bioorg Med Chem, 2008)
# How the values were obtained:
# [1] = Singlet oxygen generation assessed as DPBF oxidation at 1 uM; assay type: functional
# Procedure, shortened: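 DPBF consumption by singlet oxygen from the irradiated porphyrin, with stirring under 3 mW/cm² light. UV absorbance of DPBF read every 2 min up to 10 min, expressed as percent DPBF oxidized.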
# R3230AC [2] = experiment: Cytotoxicity in rat R3230AC cells under dark condition upto 10 uM after 24 hrs by MTT assay; assay type: functional, cell-based
# Procedure, shortened: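 Dark toxicity in R3230AC cells, seeded 1.0–1.5×10^4 cells/well and grown 24 h at 37 °C, 5% CO2. Porphyrin up to 10 μM in complete medium for 24 h, rinsed with saline. Cells held 1 h in the dark in clear serum-free medium, then 24 h in complete medium before MTT, read as percent of untreated dark controls.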
# R3230AC [3] = experiment: Drug uptake in rat R3230AC assessed as intracellular accumulation per cell at 10 uM after 24 hrs; assay type: ADME, cell-based
# Procedure, shortened: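 R3230AC cells seeded 2.0–3.0×10^4/well and grown 24 h. Porphyrin from a 2 mM DMSO stock, diluted in complete medium to 10 μM final, 24 h at 37 °C. Monolayer rinsed twice with 0.9% NaCl and lysed in DMSO. Porphyrin fluorescence read and converted through a DMSO standard curve to fmol/cell. Mean with SEM.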
# R3230AC [4] = experiment: Cytotoxicity in rat R3230AC cells irradiated with 10.8J/cm^2 of water filtered halogen light after 24 hrs by MTT assay; assay type: functional, cell-based; conditions: light or radiation study
# Procedure, shortened: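 R3230AC rodent mammary adenocarcinoma cells in α-MEM with 10% bovine growth serum, seeded 1.0–1.5×10^4 cells/well and grown 24 h at 37 °C, 5% CO2. Porphyrin in complete medium for 24 h, rinsed with saline, then irradiated 1 h in clear serum-free medium with water-filtered halogen light (400–850 nm, 3 mW/cm², 10.8 J/cm²). Given complete medium, 24 h dark, then MTT vs light-only controls. IC50 from Hill fit; ≥3 experiments in duplicate.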
# [5] = Lipophilicity, log D at pH 7.4; assay type: physicochemical; conditions: buffer
# Procedure, shortened: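 Shake-flask method: porphyrin dissolved in equal volumes of n-octanol and pH 7.4 phosphate buffer, sonicated 30 min, left to settle 4 h. Each phase measured by UV-vis absorbance and reported as log D7.4.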
Compound,Activity [1],Activity (R3230AC [2]),Drug uptake (R3230AC [3]),IC50 (R3230AC [4]),logD [5]
CC(C)(C)c1ccc(-c2c3nc(c(-c4ccc(OCC(=O)O)cc4)c4ccc(s4)c(-c4ccccc4)c4nc(c(-c5ccccc5)c5ccc2s5)C=C4)C=C3)cc1,75%,Not toxic,0.46 fmol,590 nM,> 2
O=C(O)COc1ccc(-c2c3nc(c(-c4ccc(F)cc4)c4ccc(s4)c(-c4ccc(F)cc4)c4nc(c(-c5ccc(F)cc5)c5ccc2s5)C=C4)C=C3)cc1,75%,Not toxic,0.33 fmol,380 nM,1.8
O=S(=O)([O-])c1ccc(-c2c3nc(c(-c4ccc(F)cc4)c4ccc(s4)c(-c4ccc(F)cc4)c4nc(c(-c5ccc(F)cc5)c5ccc2s5)C=C4)C=C3)cc1.[Na+],64%,Not toxic,0.3 fmol,770 nM,0.8
O[C@@H]1c2nc(c(-c3ccccc3)c3ccc(s3)c(-c3ccccc3)c3nc(c(-c4ccccc4)c4ccc(s4)c2-c2ccccc2)C=C3)[C@@H]1O,78%,Not toxic,4.5 fmol,180 nM,> 2
O=C(O)COc1ccc(-c2c3nc(c(-c4ccccc4)c4ccc(s4)c(-c4ccccc4)c4nc(c(-c5ccc(OCC(=O)O)cc5)c5ccc2s5)[C@H](O)[C@@H]4O)C=C3)cc1,62%,Not toxic,0.11 fmol,2570 nM,-0.5
O=C(O)COc1ccc(-c2c3nc(c(-c4ccccc4)c4ccc(s4)c(-c4ccccc4)c4nc(c(-c5ccccc5)c5ccc2s5)C=C4)C=C3)cc1,78%,Not toxic,0.31 fmol,260 nM,1.6
O=C(O)COc1c(OCC(=O)O)c2cc3nc(c(-c4ccccc4)c4ccc([nH]4)c(-c4ccccc4)c4nc(cc1s2)C=C4)C=C3 [THIAPORPHYRIN],48%,Not toxic,0.16 fmol,2280 nM,0.8
O=C(O)COc1ccc(-c2c3nc(c(-c4ccccc4)c4ccc(s4)c(-c4ccccc4)c4nc(c(-c5ccc(OCC(=O)O)cc5)c5ccc2s5)C=C4)C=C3)cc1,68%,Not toxic,0.59 fmol,130 nM,0.1
